# Compound activity deposited in PubChem BioAssay by Sanford-Burnham Center for Chemical Genomics.
# STEP block: blocks human striatal-enriched tyrosine phosphatase; P54829; recombinant STEP, OMFP fluorogenic substrate, fluorescence; inhibition, % at 20 µM; actives 0.25% (n = 360,000);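 active means inhibition at 20 µM, scaled per plate between control wells, above about 37%, limit read from the data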;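 further: 0% = DMSO with enzyme and substrate and 100% = substrate only without enzyme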
# Target sequence (P54829 whole entry, looked up): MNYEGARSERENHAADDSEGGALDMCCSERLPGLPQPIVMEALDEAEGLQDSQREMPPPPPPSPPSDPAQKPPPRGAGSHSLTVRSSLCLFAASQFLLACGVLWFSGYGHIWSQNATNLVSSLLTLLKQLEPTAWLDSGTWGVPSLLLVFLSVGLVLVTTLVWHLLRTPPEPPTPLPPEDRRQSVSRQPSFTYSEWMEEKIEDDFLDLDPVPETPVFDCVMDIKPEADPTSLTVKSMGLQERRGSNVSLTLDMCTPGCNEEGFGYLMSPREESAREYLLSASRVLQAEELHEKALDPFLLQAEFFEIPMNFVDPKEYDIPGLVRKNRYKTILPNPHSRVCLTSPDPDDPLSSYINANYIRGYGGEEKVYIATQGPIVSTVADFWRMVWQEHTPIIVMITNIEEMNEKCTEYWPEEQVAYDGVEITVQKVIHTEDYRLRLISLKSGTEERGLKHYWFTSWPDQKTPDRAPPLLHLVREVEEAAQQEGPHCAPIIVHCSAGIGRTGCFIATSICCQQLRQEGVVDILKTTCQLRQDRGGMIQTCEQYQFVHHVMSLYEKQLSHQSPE
#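 material = STEP tyrosine phosphatase | reagent = fluorogenic phosphatase substrate OMFP at 25 µM final | doses = single compound dose of 20 µM, 1% DMSO final | schedule = 20 min reaction, room temperature, in the dark | measured by = fluorescence, 480/540 nm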
# Scp1 inh: inhibitors of human Scp-1 phosphatase. Q9GZU7. Recombinant Scp1, phosphopeptide, malachite green phosphate absorbance. inhibition, % at 20 µM. actives 0.88% (n = 340,000). AID 493091;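 active means inhibition above about 50% at 20 µM, limit read from the data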;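 further: plate controls were DMSO wells with enzyme for no effect and wells lacking enzyme for full effect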
# Target sequence (Q9GZU7 76-261 limits assumed): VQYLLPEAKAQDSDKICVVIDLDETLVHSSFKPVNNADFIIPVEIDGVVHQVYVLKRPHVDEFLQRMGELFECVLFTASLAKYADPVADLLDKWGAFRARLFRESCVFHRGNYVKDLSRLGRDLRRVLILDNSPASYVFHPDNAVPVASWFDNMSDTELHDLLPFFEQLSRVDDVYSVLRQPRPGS
#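 Times: enzyme reaction 45 min at room temperature, colour 5 min, stabilisation 30 min. Material: SCP-1 catalytic fragment, aa 76-261. Medium: Acidic Tris acetate buffer with magnesium and detergent. Signal: colorimetric free-phosphate detection, absorbance 630 nm. Read-out basis: % inhibition of SCP-1 phosphate liberation. Reagent: Phosphorylated 17-residue peptide substrate.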
# CSN deneddyl inh: inhibitors of human CSN-mediated cullin deneddylation | Q92905 | Purified CSN, SCF-Nedd8-OG deneddylation, fluorescence polarization | inhibition, % at 12.5 µM | actives 0.38% (n = 360,000) | AID 651999;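 active means pattern-corrected inhibition above about 35%, with an unprinted fluorescence ratio check between 0.5 and 1.5, limit read from the data, passing the limit was not always enough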;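 further: 0% = enzyme with substrate and 100% = substrate without enzyme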
#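 Material: human Csn5 produced in HEK293T cells; Input: enzyme 0.24 nM; Reagent: SCFSkp2-Nedd8OG substrate at 10 nM final; Dosing: 12.5 µM compound; Incubation: 90 min reaction at room temperature; Detection: fluorescence polarization of the substrate; Evaluation: % inhibition of substrate cleavage by Csn5; Control set: substrate-only high control, full reaction low control.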
# DNMT1 inh: inhibitors of human DNMT1; P26358; DNMT1 molecular beacon, Hinp1I cleavage, fluorescence; inhibition (reported as % activation of signal), % at 10 µM; actives 0.83% (n = 360,000); AID 588458; in the data active means inhibition above about 50%
# LMPTP inh: LMPTP (human) inhibition; actives 0.22% (n = 360,000); inhibition, % at 20 µM; P24666; recombinant LMPTP-A, OMFP fluorogenic substrate, fluorescence intensity; AID 651560;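 active means compounds that cut the enzyme signal by at least half of the control window in the single-dose screen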;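 further: plate controls were DMSO wells with enzyme plus substrate for no effect and substrate without enzyme for full effect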
#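 Assay system: LMPTP-A enzyme. Input: 0.625 nM LMPTP-A final. Probe or stimulus: 400 µM OMFP. Compound dosing: single 20 µM dose. Schedule: 50 min dark incubation at room temperature. Detection: fluorescence intensity of OMFP turnover product. Read-out: percent inhibition versus substrate-only and uninhibited controls. Benchmarks: no-enzyme low control, uninhibited high control.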
# SUMO1 PPI mod: SUMO1-SIM interaction modulation; P63165; SUMO1 binding to a labelled peptide, TR-FRET, 1 h; inhibition, % at 20 µM; actives 0.33% (n = 360,000); AID 602429; in the data active means inhibition above about 37%
# * hit, by the source's call; . = no result shown. A selection: hits, their analogues and other compounds. The true share with any hit is near 2%.
SMILES,STEP block,Scp1 inh,CSN deneddyl inh,DNMT1 inh,LMPTP inh,SUMO1 PPI mod
COc1ccccc1OCC(=O)Nc1cc(NC(=O)COc2ccccc2OC)cc(C(=O)O)c1,0.8,-9.5,-1.0,-6.0,0.1,10.9
COc1cccc(-c2cc(C(=O)Nc3cccnc3Cl)no2)c1,-1.0,0.9,2.4,2.9,4.4,1.0
Cc1c(S(=O)(=O)N2CCCCC2)c(=O)n(C)c(=O)n1C,0.4,-5.8,63.9*,4.0,-1.7,2.0
Cc1ccccc1CN1CCN(Cc2ccc3cccc(F)c3n2)CC1CCO (stereo not drawn),-0.1,-5.0,4.4,-4.9,-0.4,2.0
COC(=O)c1cc(O)cc(OC)c1Oc1cc(C)cc(O)c1C(=O)O,2.0,58.2*,40.6*,15.9,10.7,44.0*
CC(/C=C1\SC(=S)N(CCCC(=O)Nc2ccc(C(=O)O)cc2)C1=O)=C\c1ccccc1,2.4,-10.7,11.1,47.6,49.0*,9.2
CN1CCN(c2nc(-c3cccc([N+](=O)[O-])c3)nc3ccccc23)CC1,0.2,4.2,44.0*,9.4,-0.1,-29.1
CCOC(=O)C1(CC2CCCCO2)CCN(Cc2cc3ccccc3[nH]2)CC1 (stereo not drawn),0.6,-1.3,3.2,-5.1,0.3,-10.3
CCCCN(CCCC)c1nc2ccccc2nc1C(C#N)C(=O)NCCCOC (stereo not drawn),-18.9,1.0,98.8*,10.1,0.1,-1.0
O=S(=O)(Nc1nc2ccccc2nc1Nc1ccc2c(c1)OCCO2)c1cccs1,-4.7,-4.0,50.8*,-26.1,1.7,11.9
COc1ccccc1CNC(=O)CN(CCc1ccccc1)S(C)(=O)=O,8.7,6.5,0.8,1.0,-1.8,1.3
Cc1ccc(NC(=O)CSc2nc(N)cc(=O)[nH]2)cc1S(=O)(=O)N1CCOCC1,-1.5,-2.5,1.3,7.5,-1.4,1.8
CC(C)c1ccc(S(=O)(=O)/N=C2/C=C(Sc3ncn[nH]3)C(=O)c3ccccc32)cc1,14.6,2.4,24.0,31.9,8.8,91.7*
O=C(O)c1ccc(N=Nc2c(O)ccc3ncccc23)cc1,15.5,73.2*,34.2,2.9,14.8,-12.7
COc1ccc(C(=O)Nc2ccccc2C(=O)NC(Cc2ccc(O)cc2)C(=O)NNC(=O)c2ccc(C)cc2)cc1 (stereo not drawn),3.6,-7.4,0.9,-8.3,10.6,77.9*
O=C(CNC(=O)c1cccc(Cl)c1)NCC(c1cccs1)N1CCOCC1 (stereo not drawn),-1.5,1.5,4.8,1.3,-0.1,2.1
NC(=O)c1ccc(NC(=O)CSC2=Nc3ccccc3C3CC=NN23)cc1 (stereo not drawn),-2.5,-5.2,1.5,-1.3,0.1,47.1*
CN(C)S(=O)(=O)c1cc([N+](=O)[O-])ccc1N1CCCCCC1,1.5,-3.3,3.6,-4.7,1.9,-24.3
CCCCCNC(=O)C(C#N)c1nc2ccccc2nc1N1CCCC1 (stereo not drawn),-8.1,1.1,13.6,6.9,-0.2,2.9
Cc1ccc(-c2cc(-c3ccccc3)nc(NN)n2)cc1,5.8,3.0,2.8,-3.5,5.1,-1.5
COc1ccc(NC(=O)c2cnc(SC)nc2C)c(OC)c1,-1.4,-6.0,0.9,-1.4,0.9,1.4
CSc1nc2cc(Oc3cccc(Cl)c3Cl)c(Cl)cc2[nH]1,-1.3,-3.5,-8.6,-14.1,0.8,5.7
COc1ccc(Cn2c(C)nc3c(c2=O)c2nc4ccccc4nc2n3Cc2ccco2)cc1,37.1,94.9*,44.6*,96.1*,43.2,68.8*
CCOC(=O)C1(CC2CCCCO2)CCN(Cc2cn[nH]c2-c2cccc(F)c2)CC1 (stereo not drawn),-0.8,8.9,0.7,1.5,-1.4,-1.2
CCCCN1C(=O)/C(=C2/Sc3ccccc3N2C)S/C1=N\c1ncn[nH]1,-1.2,6.4,45.0*,37.7,1.7,-7.4
SMILES,STEP block,Scp1 inh,CSN deneddyl inh,DNMT1 inh,LMPTP inh,SUMO1 PPI mod
O=C(NNC(=O)c1cc(-c2ccco2)nc2ccccc12)c1ccccc1,-2.6,-0.7,0.9,23.9,-0.1,-9.4
Clc1nssc1=Nc1ccc(Br)cc1,7.2,-0.8,-7.2,-3.4,50.5*,-11.6
N#C/C(=C\c1c(N2CCCCCC2)nc2ccccn2c1=O)C(=O)NCc1ccco1,3.3,-6.9,0.4,1.2,2.4,-20.1
C(=N\Nc1nccc(-c2cccnc2)n1)/c1ccccc1,-3.2,-7.0,8.7,-3.0,0.9,-13.1
Cc1nc(Nc2ccncc2)c2oc3ccccc3c2n1,-18.1,-0.3,6.6,40.6,2.2,-0.6
CCc1ccc2[nH]c3nc(N/N=C/c4ccc(O)cc4O)nnc3c2c1,1.3,-2.8,0.0,61.5*,1.4,11.1
Cc1ccc(CN2CCC2(C)C(=O)NC2CCc3ccccc32)cc1 (stereo not drawn),-1.7,.,0.8,0.9,-0.9,0.5
O=C(c1cnc(Cc2c[nH]c3ccccc23)c(I)c1)N1CCN(Cc2ccccc2)CC1,-1.7,.,42.2*,-18.5,2.8,0.3
COc1ccc(NS(=O)(=O)c2ccc3c(c2)[C@H]2C=CC[C@H]2[C@@H](c2ccc(C(=O)O)cc2)N3)cc1,2.6,14.2,30.2,86.6*,4.4,52.9*
CC(=O)N/C(=N/c1nc(C)cc(C)n1)Nc1cccc(C)c1C,-1.8,-9.1,-0.5,-1.3,0.3,-2.9
CC(C)C(NC(=O)CCNC(=O)c1ccc([N+](=O)[O-])cc1)c1nc2ccccc2[nH]1 (stereo not drawn),-3.1,-6.5,-2.3,-0.1,-2.5,-22.8
Cc1cc(C)cc(NC(=S)Nc2cccc3cnccc23)c1,9.8,-6.7,37.1*,-27.6,0.5,0.4
O=C(CSc1nnc(SCc2ccc(Cl)cc2)s1)N/N=C/c1c[nH]c2ccccc12,3.3,16.2,34.6,69.5*,11.4,42.2*
C=C(C)CNC(=S)Nc1cccc2cnccc12,-0.9,-2.1,-0.4,4.1,0.6,-13.1
CCN(CC)c1nc2ccccc2nc1C(C#N)C(=O)NCCCOC (stereo not drawn),4.1,-3.1,-3.8,-10.7,1.2,-9.4
COC(=O)c1ccccc1NC1=C/C(=N\S(=O)(=O)c2ccc(C(=O)O)cc2)c2ccccc2C1=O,25.1,12.4,16.1,80.8*,1.5,102.8*
CCCS(=O)(=O)c1c(S(=O)(=O)CCC)c2ccc(C(N)=O)cn2c1C(=O)c1ccc(OC)cc1,-2.4,-7.1,-1.1,-3.1,-1.8,-10.2
O=C(O)c1ccccc1N=Nc1c(O)[nH]c2ccc([N+](=O)[O-])cc12,46.0*,81.0*,30.9,16.7,20.6,110.6*
Cc1cc(N2CCN(c3nc(-c4ccccc4)cs3)CC2)c2ccccc2n1,4.7,1.6,-2.4,-8.4,81.9*,-1.4
